Test results as given in ChEMBL document CHEMBL4371031, “In Vitro Antiviral Activity of New Oxazoline Derivatives as Potent Poliovirus Inhibitors” (J Med Chem, 2019).

Columns and labels:
Poliovirus 1 [1] = test: Antiviral activity against Human poliovirus 1 10688 infected in human HeLa cells assessed as reduction in virus-induced cytopathic effect after 72 hrs by crystal violet staining-based assay; format: functional, organism-based; details: Enterovirus C, 10688, HeLa
In short: (§1)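 HeLa cells grown in MEM-10% FBS, seeded at 2x10^5 cells/mL in MEM-2% FBS and preincubated 24 h at 37°C, 5% CO2. Compound and virus were cross-titrated […] compound in 0.5 log10 steps (7-point curves), with duplicate wells and three replicate tests per virus. After 72 h at 37°C, cells were crystal violet stained and read at 590 nm. EC50 came from a four-parameter fit; if all virus dilutions gave >80% monolayer destruction, the value was […].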

Poliovirus 1 [2] = test: Antiviral activity against Human poliovirus 1 10693 infected in human HeLa cells assessed as reduction in virus-induced cytopathic effect after 72 hrs by crystal violet staining-based assay; format: functional, organism-based; details: Enterovirus C, 10693, HeLa; in short: as §1
Poliovirus 1 [3] = test: Antiviral activity against Human poliovirus 1 10694 infected in human HeLa cells assessed as reduction in virus-induced cytopathic effect after 72 hrs by crystal violet staining-based assay; format: functional, organism-based; details: Enterovirus C, 10694, HeLa; in short: as §1
Poliovirus 1 [4] = test: Antiviral activity against Human poliovirus 1 10222 infected in human HeLa cells assessed as reduction in virus-induced cytopathic effect after 72 hrs by crystal violet staining-based assay; format: functional, organism-based; details: Enterovirus C, 10222, HeLa; in short: as §1
Poliovirus 1 [5] = test: Antiviral activity against Human poliovirus 1 10223 infected in human HeLa cells assessed as reduction in virus-induced cytopathic effect after 72 hrs by crystal violet staining-based assay; format: functional, organism-based; details: Enterovirus C, 10223, HeLa; in short: as §1
Poliovirus 1 [6] = test: Antiviral activity against Human poliovirus 1 10224 infected in human HeLa cells assessed as reduction in virus-induced cytopathic effect after 72 hrs by crystal violet staining-based assay; format: functional, organism-based; details: Enterovirus C, 10224, HeLa; in short: as §1
Poliovirus 1 [7] = test: Antiviral activity against Human poliovirus 1 10225 infected in human HeLa cells assessed as reduction in virus-induced cytopathic effect after 72 hrs by crystal violet staining-based assay; format: functional, organism-based; details: Enterovirus C, 10225, HeLa; in short: as §1
Poliovirus 1 [8] = test: Antiviral activity against Human poliovirus 1 10238 infected in human HeLa cells assessed as reduction in virus-induced cytopathic effect after 72 hrs by crystal violet staining-based assay; format: functional, organism-based; details: Enterovirus C, 10238, HeLa; in short: as §1
Poliovirus 1 [9] = test: Antiviral activity against Human poliovirus 1 10239 infected in human HeLa cells assessed as reduction in virus-induced cytopathic effect after 72 hrs by crystal violet staining-based assay; format: functional, organism-based; details: Enterovirus C, 10239, HeLa; in short: as §1
Poliovirus 1 [10] = test: Antiviral activity against Human poliovirus 1 10241 infected in human HeLa cells assessed as reduction in virus-induced cytopathic effect after 72 hrs by crystal violet staining-based assay; format: functional, organism-based; details: Enterovirus C, 10241, HeLa; in short: as §1
Poliovirus 1 [11] = test: Antiviral activity against Human poliovirus 1 10242 infected in human HeLa cells assessed as reduction in virus-induced cytopathic effect after 72 hrs by crystal violet staining-based assay; format: functional, organism-based; details: Enterovirus C, 10242, HeLa; in short: as §1
Poliovirus 2 [12] = test: Antiviral activity against Human poliovirus 2 10219 infected in human HeLa cells assessed as reduction in virus-induced cytopathic effect after 72 hrs by crystal violet staining-based assay; format: functional, organism-based; details: Enterovirus C, 10219, HeLa; in short: as §1
Poliovirus 2 [13] = test: Antiviral activity against Human poliovirus 2 10220 infected in human HeLa cells assessed as reduction in virus-induced cytopathic effect after 72 hrs by crystal violet staining-based assay; format: functional, organism-based; details: Enterovirus C, 10220, HeLa; in short: as §1
Poliovirus 2 [14] = test: Antiviral activity against Human poliovirus 2 10227 infected in human HeLa cells assessed as reduction in virus-induced cytopathic effect after 72 hrs by crystal violet staining-based assay; format: functional, organism-based; details: Enterovirus C, 10227, HeLa; in short: as §1
Poliovirus 2 [15] = test: Antiviral activity against Human poliovirus 2 10228 infected in human HeLa cells assessed as reduction in virus-induced cytopathic effect after 72 hrs by crystal violet staining-based assay; format: functional, organism-based; details: Enterovirus C, 10228, HeLa; in short: as §1
Poliovirus 2 [16] = test: Antiviral activity against Human poliovirus 2 10229 infected in human HeLa cells assessed as reduction in virus-induced cytopathic effect after 72 hrs by crystal violet staining-based assay; format: functional, organism-based; details: Enterovirus C, 10229, HeLa; in short: as §1
Poliovirus 2 [17] = test: Antiviral activity against Human poliovirus 2 10230 infected in human HeLa cells assessed as reduction in virus-induced cytopathic effect after 72 hrs by crystal violet staining-based assay; format: functional, organism-based; details: Enterovirus C, 10230, HeLa; in short: as §1
Poliovirus 2 [18] = test: Antiviral activity against Human poliovirus 2 10232 infected in human HeLa cells assessed as reduction in virus-induced cytopathic effect after 72 hrs by crystal violet staining-based assay; format: functional, organism-based; details: Enterovirus C, 10232, HeLa; in short: as §1
Poliovirus 2 [19] = test: Antiviral activity against Human poliovirus 2 10233 infected in human HeLa cells assessed as reduction in virus-induced cytopathic effect after 72 hrs by crystal violet staining-based assay; format: functional, organism-based; details: Enterovirus C, 10233, HeLa; in short: as §1
Poliovirus 2 [20] = test: Antiviral activity against Human poliovirus 2 10243 infected in human HeLa cells assessed as reduction in virus-induced cytopathic effect after 72 hrs by crystal violet staining-based assay; format: functional, organism-based; details: Enterovirus C, 10243, HeLa; in short: as §1
Poliovirus 3 [21] = test: Antiviral activity against Human poliovirus 3 10804 infected in human HeLa cells assessed as reduction in virus-induced cytopathic effect after 72 hrs by crystal violet staining-based assay; format: functional, organism-based; details: Enterovirus C, 10804, HeLa; in short: as §1
Poliovirus 2 [22] = test: Antiviral activity against Human poliovirus 2 MEF-1 infected in human HeLa cells assessed as reduction in virus-induced cytopathic effect after 72 hrs by crystal violet staining-based assay; format: functional, organism-based; details: Enterovirus C, MEF-1, HeLa; in short: as §1
Poliovirus 2 [23] = test: Antiviral activity against Human poliovirus 2 P712 infected in human HeLa cells assessed as reduction in virus-induced cytopathic effect after 72 hrs by crystal violet staining-based assay; format: functional, organism-based; details: Enterovirus C; in short: as §1
Poliovirus 3 [24] = test: Antiviral activity against Human poliovirus 3 Saukett infected in human HeLa cells assessed as reduction in virus-induced cytopathic effect after 72 hrs by crystal violet staining-based assay; format: functional, organism-based; details: Enterovirus C; in short: as §1
Poliovirus 3 [25] = test: Antiviral activity against Human poliovirus 3 Leon infected in human HeLa cells assessed as reduction in virus-induced cytopathic effect after 72 hrs by crystal violet staining-based assay; format: functional, organism-based; details: Enterovirus C; in short: as §1
Poliovirus 1 [26] = test: Antiviral activity against Human poliovirus 1 Sabin 1 infected in human HeLa cells assessed as reduction in virus-induced cytopathic effect after 72 hrs by crystal violet staining-based assay; format: functional, organism-based; details: Enterovirus C, Sabin 1, HeLa; in short: as §1
Poliovirus 2 [27] = test: Antiviral activity against Human poliovirus 2 Sabin 2 infected in human HeLa cells assessed as reduction in virus-induced cytopathic effect after 72 hrs by crystal violet staining-based assay; format: functional, organism-based; details: Enterovirus C, Sabin 2, HeLa; in short: as §1
Poliovirus 3 [28] = test: Antiviral activity against Human poliovirus 3 Sabin 3 infected in human HeLa cells assessed as reduction in virus-induced cytopathic effect after 72 hrs by crystal violet staining-based assay; format: functional, organism-based; details: Enterovirus C, Sabin 3, HeLa; in short: as §1
[29] = Cytotoxicity against human HeLa cells after 72 hrs by ATP-bioluminescence cell viability assay; format: cell-based
In short: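 Luminescent ATP cell-viability read-out on HeLa cells with compound only, run under conditions similar to the cytopathic-effect assay (72 h, 37°C). Signal was compared with cell-only wells. CC50 was derived from the titration curves.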

[30] = Therapeutic ratio of CC50 for human HeLa cells to EC50 for Poliovirus Sabin 2 infected in human HeLa cells; format: toxicity, cell-based; details: read-out: Ratio CC50/EC50

Structure (SMILES) | EC50 (Poliovirus 1 [1]) | EC50 (Poliovirus 1 [2]) | EC50 (Poliovirus 1 [3]) | EC50 (Poliovirus 1 [4]) | EC50 (Poliovirus 1 [5]) | EC50 (Poliovirus 1 [6]) | EC50 (Poliovirus 1 [7]) | EC50 (Poliovirus 1 [8]) | EC50 (Poliovirus 1 [9]) | EC50 (Poliovirus 1 [10]) | EC50 (Poliovirus 1 [11]) | EC50 (Poliovirus 2 [12]) | EC50 (Poliovirus 2 [13]) | EC50 (Poliovirus 2 [14]) | EC50 (Poliovirus 2 [15]) | EC50 (Poliovirus 2 [16]) | EC50 (Poliovirus 2 [17]) | EC50 (Poliovirus 2 [18]) | EC50 (Poliovirus 2 [19]) | EC50 (Poliovirus 2 [20]) | further results
Cc1ccc(C(=O)CCCCSc2ccc(C3=NCCO3)cc2)s1 | 2800 nM | > 10000 nM | 6230 nM | 4900 nM | 3730 nM | > 10000 nM | > 10000 nM | 7470 nM | 5630 nM | 8070 nM | 8200 nM | 1200 nM | 1000 nM | 4330 nM | 9100 nM | 2770 nM | 5330 nM | 6330 nM | 8470 nM | 1770 nM | EC50 (Poliovirus 3 [21]): 440 nM; EC50 (Poliovirus 2 [22]): 1260 nM; EC50 (Poliovirus 2 [23]): 2930 nM; EC50 (Poliovirus 3 [24]): 1670 nM; EC50 (Poliovirus 3 [25]): 1110 nM; EC50 (Poliovirus 1 [26]): 700 nM; EC50 (Poliovirus 2 [27]): 160 nM; EC50 (Poliovirus 3 [28]): 330 nM; CC50 at 72 h [29]: 20000 nM; selectivity ratio [30]: 146
Cc1ccc(C(=O)CCCCOc2ccc(C3=NCCO3)cc2)s1 | 40 nM | 24200 nM | 7220 nM | 7890 nM | 70 nM | > 100000 nM | 35700 nM | 2100 nM | 940 nM | 3170 nM | 37900 nM | 30 nM | 40 nM | 30 nM | 10100 nM | 550 nM | 100 nM | 540 nM | 450 nM | 40 nM | EC50 (Poliovirus 3 [21]): > 100000 nM; EC50 (Poliovirus 2 [22]): > 100000 nM; EC50 (Poliovirus 2 [23]): > 100000 nM; EC50 (Poliovirus 3 [24]): 350 nM; EC50 (Poliovirus 3 [25]): 170 nM; EC50 (Poliovirus 1 [26]): 12500 nM; EC50 (Poliovirus 2 [27]): 30 nM; EC50 (Poliovirus 3 [28]): 320 nM; CC50 at 72 h [29]: > 50000 nM; selectivity ratio [30]: > 1670
Cc1ccc(C(=O)CCC/C=C/c2ccc(C3=NCCO3)cc2)s1 | 40 nM | 980 nM | 2300 nM | 1130 nM | 20 nM | 1110 nM | 810 nM | 190 nM | 220 nM | 370 nM | 20 nM | 30 nM | 20 nM | 40 nM | 500 nM | 510 nM | 30 nM | 23 nM | 190 nM | 30 nM | EC50 (Poliovirus 3 [21]): 20 nM; EC50 (Poliovirus 2 [22]): 30 nM; EC50 (Poliovirus 2 [23]): 240 nM; EC50 (Poliovirus 3 [24]): 40 nM; EC50 (Poliovirus 3 [25]): 950 nM; EC50 (Poliovirus 1 [26]): 340 nM; EC50 (Poliovirus 2 [27]): 30 nM; EC50 (Poliovirus 3 [28]): 50 nM; CC50 at 72 h [29]: > 50000 nM; selectivity ratio [30]: > 1850
